Converted amounts (≈) assume the structure as drawn.
Columns and labels:
Format in all cases: functional
Staphylococcus aureus [1] = assay: Antibacterial activity against standard Staphylococcus aureus after 20 hrs by agar dilution method
Outline: (§1)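 Agar dilution MIC. The inoculum came from a seed culture in Sensitivity test broth. A 5 µl portion of a cell suspension of about 10^6 CFU/ml was inoculated onto Sensitivity disk agar supplemented with 5% horse blood. Plates were incubated at 37 °C for 20 h, then MIC was read.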

Staphylococcus aureus [2] = assay: Antibacterial activity against susceptible Staphylococcus aureus after 20 hrs by agar dilution method; outline: as §1
Staphylococcus aureus [3] = assay: Antibacterial activity against ermA-constitutive resistant Staphylococcus aureus after 20 hrs by agar dilution method; outline: as §1
Staphylococcus aureus [4] = assay: Antibacterial activity against ermB-inducible resistant Staphylococcus aureus after 20 hrs by agar dilution method; outline: as §1
Staphylococcus aureus [5] = assay: Antibacterial activity against ermC-inducible resistant Staphylococcus aureus after 20 hrs by agar dilution method; outline: as §1
Streptococcus pneumoniae [6] = assay: Antibacterial activity against susceptible Streptococcus pneumoniae after 20 hrs by agar dilution method
Outline: (§2)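 MIC by agar dilution. Strains grown on blood agar plates for seed culture. About 5 µl of a suspension of roughly 10^6 CFU/ml spotted onto Sensitivity disk agar with 5% horse blood. Plates incubated at 37 °C for 20 h, then MIC read.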

Streptococcus pneumoniae [7] = assay: Antibacterial activity against ermB-constitutive resistant Streptococcus pneumoniae after 20 hrs by agar dilution method
Outline: (§3)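 Agar dilution MIC. Streptococcal strains were pre-cultured on blood agar plates. A 5 µl portion of a cell suspension of about 10^6 CFU/ml was inoculated onto Sensitivity disk agar supplemented with 5% horse blood. Plates were incubated at 37 °C for 20 h, then MIC was read.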

Streptococcus pneumoniae [8] = assay: Antibacterial activity against ermB-inducible resistant Streptococcus pneumoniae after 20 hrs by agar dilution method; outline: as §3
Streptococcus pneumoniae [9] = assay: Antibacterial activity against mefE efflux-resistant Streptococcus pneumoniae after 20 hrs by agar dilution method; outline: as §3
Streptococcus pyogenes [10] = assay: Antibacterial activity against standard Streptococcus pyogenes after 20 hrs by agar dilution method; outline: as §2
Streptococcus pyogenes [11] = assay: Antibacterial activity against ermB-constitutive resistant Streptococcus pyogenes after 20 hrs by agar dilution method; outline: as §3
Streptococcus pyogenes [12] = assay: Antibacterial activity against mefE efflux-resistant Streptococcus pyogenes after 20 hrs by agar dilution method; outline: as §3
Moraxella catarrhalis = assay: Antibacterial activity against standard Moraxella catarrhalis after 20 hrs by agar dilution method; outline: as §2
Haemophilus influenzae [13] = assay: Antibacterial activity against standard Haemophilus influenzae after 20 hrs by agar dilution method; outline: as §2
Haemophilus influenzae [14] = assay: Antibacterial activity against susceptible Haemophilus influenzae after 20 hrs by agar dilution method; outline: as §2

For `CCC(=O)O[C@@H]1CC(=O)O[C@H](C)C[C@H](O)[C@H](N(C)CCCc2cccc3ccccc23)/C=C/[C@H](OC(C)=O)[C@H](C)C[C@H](CC=O)[C@H](O[C@@H]2O[C@H](C)[C@@H](O)[C@H](N(C)C)[C@H]2O)[C@H]1OC`, the MIC (Staphylococcus aureus [1]) was 0.39 µg/mL (≈ 0.448 µM), the MIC (Staphylococcus aureus [2]) was 0.78 µg/mL (≈ 0.895 µM) and the MIC (Staphylococcus aureus [3]) was greater than 100 µg/mL. For the same molecule, the MIC (Staphylococcus aureus [4]) was 0.78 µg/mL (≈ 0.895 µM), the MIC (Staphylococcus aureus [5]) was 0.78 µg/mL (≈ 0.895 µM) and the MIC (Streptococcus pneumoniae [6]) was 0.025 µg/mL (≈ 0.0287 µM). It also gave an MIC (Streptococcus pneumoniae [7]) greater than 100 µg/mL, an MIC (Streptococcus pneumoniae [8]) of 100 µg/mL (≈ 115 µM) and an MIC (Streptococcus pneumoniae [9]) of 0.1 µg/mL (≈ 0.115 µM). The MIC (Streptococcus pyogenes [10]) was 0.1 µg/mL (≈ 0.115 µM), the MIC (Streptococcus pyogenes [11]) was greater than 100 µg/mL and the MIC (Streptococcus pyogenes [12]) was 0.39 µg/mL (≈ 0.448 µM). For the same molecule, the MIC (Moraxella catarrhalis) was 0.025 µg/mL (≈ 0.0287 µM), the MIC (Haemophilus influenzae [13]) was 0.78 µg/mL (≈ 0.895 µM) and the MIC (Haemophilus influenzae [14]) was 3.13 µg/mL (≈ 3.59 µM).

`CCC(=O)O[C@@H]1CC(=O)O[C@H](C)C[C@H](O)[C@H](N(C)CCCn2cnc(-c3cccnc3)c2)/C=C/[C@H](OC(C)=O)[C@H](C)C[C@H](CC=O)[C@H](O[C@@H]2O[C@H](C)[C@@H](O[C@H]3C[C@@](C)(O)[C@@H](OC(=O)CC)[C@H](C)O3)[C@H](N(C)C)[C@H]2O)[C@H]1OC` showed an MIC (Staphylococcus aureus [1]) of 0.39 µg/mL (≈ 0.358 µM), an MIC (Staphylococcus aureus [2]) of 0.2 µg/mL (≈ 0.184 µM) and an MIC (Staphylococcus aureus [3]) greater than 100 µg/mL. It also gave an MIC (Staphylococcus aureus [4]) of 0.39 µg/mL (≈ 0.358 µM), an MIC (Staphylococcus aureus [5]) of 0.39 µg/mL (≈ 0.358 µM) and an MIC (Streptococcus pneumoniae [6]) of 0.06 µg/mL (≈ 0.0551 µM). For the same molecule, the MIC (Streptococcus pneumoniae [7]) was greater than 100 µg/mL, the MIC (Streptococcus pneumoniae [8]) was 100 µg/mL (≈ 91.9 µM) and the MIC (Streptococcus pneumoniae [9]) was 0.1 µg/mL (≈ 0.0919 µM). For the same molecule, the MIC (Streptococcus pyogenes [10]) was 0.1 µg/mL (≈ 0.0919 µM), the MIC (Streptococcus pyogenes [11]) was greater than 100 µg/mL and the MIC (Streptococcus pyogenes [12]) was 0.2 µg/mL (≈ 0.184 µM). For the same molecule, the MIC (Moraxella catarrhalis) was 1.56 µg/mL (≈ 1.43 µM), the MIC (Haemophilus influenzae [13]) was 1.56 µg/mL (≈ 1.43 µM) and the MIC (Haemophilus influenzae [14]) was 25 µg/mL (≈ 23 µM).

`CCC(=O)O[C@@H]1CC(=O)O[C@H](C)C[C@@H]2OC(=O)N(CCc3ccccc3)[C@@H]2/C=C/[C@H](OC(C)=O)[C@H](C)C[C@H](CC=O)[C@H](O[C@@H]2O[C@H](C)[C@@H](O[C@H]3C[C@@](C)(O)[C@@H](OC(=O)CC)[C@H](C)O3)[C@H](N(C)C)[C@H]2O)[C@H]1OC` gave an MIC (Staphylococcus aureus [1]) of 0.78 µg/mL (≈ 0.765 µM), an MIC (Staphylococcus aureus [2]) of 0.39 µg/mL (≈ 0.383 µM) and an MIC (Staphylococcus aureus [3]) greater than 100 µg/mL. For the same molecule, the MIC (Staphylococcus aureus [4]) was 6.25 µg/mL (≈ 6.13 µM), the MIC (Staphylococcus aureus [5]) was 1.56 µg/mL (≈ 1.53 µM) and the MIC (Streptococcus pneumoniae [6]) was 0.2 µg/mL (≈ 0.196 µM). It also gave an MIC (Streptococcus pneumoniae [7]) greater than 100 µg/mL, an MIC (Streptococcus pneumoniae [8]) of 50 µg/mL (≈ 49.1 µM) and an MIC (Streptococcus pneumoniae [9]) of 0.2 µg/mL (≈ 0.196 µM). The MIC (Streptococcus pyogenes [11]) was greater than 100 µg/mL, the MIC (Streptococcus pyogenes [12]) was 0.1 µg/mL (≈ 0.0981 µM) and the MIC (Moraxella catarrhalis) was 0.78 µg/mL (≈ 0.765 µM). For the same molecule, the MIC (Haemophilus influenzae [13]) was 3.13 µg/mL (≈ 3.07 µM) and the MIC (Haemophilus influenzae [14]) was 25 µg/mL (≈ 24.5 µM).

`CCC(=O)O[C@@H]1CC(=O)O[C@H](C)C[C@H](O)[C@H](N(C)CCCc2cnc3ccccc3c2)/C=C/[C@H](OC(C)=O)[C@H](C)C[C@H](CC=O)[C@H](O[C@@H]2O[C@H](C)[C@@H](O[C@H]3C[C@@](C)(O)[C@@H](OC(=O)CC)[C@H](C)O3)[C@H](N(C)C)[C@H]2O)[C@H]1OC` showed an MIC (Staphylococcus aureus [1]) of 0.39 µg/mL (≈ 0.364 µM), an MIC (Staphylococcus aureus [2]) of 0.39 µg/mL (≈ 0.364 µM) and an MIC (Staphylococcus aureus [3]) greater than 100 µg/mL. The MIC (Staphylococcus aureus [4]) was 0.2 µg/mL (≈ 0.187 µM), the MIC (Staphylococcus aureus [5]) was 0.39 µg/mL (≈ 0.364 µM) and the MIC (Streptococcus pneumoniae [6]) was 0.05 µg/mL (≈ 0.0466 µM). The MIC (Streptococcus pneumoniae [7]) was greater than 100 µg/mL, the MIC (Streptococcus pneumoniae [8]) was 12.5 µg/mL (≈ 11.7 µM) and the MIC (Streptococcus pneumoniae [9]) was 0.1 µg/mL (≈ 0.0933 µM). The MIC (Streptococcus pyogenes [10]) was 0.1 µg/mL (≈ 0.0933 µM), the MIC (Streptococcus pyogenes [11]) was greater than 100 µg/mL and the MIC (Streptococcus pyogenes [12]) was 0.2 µg/mL (≈ 0.187 µM). The MIC (Moraxella catarrhalis) was 0.78 µg/mL (≈ 0.727 µM), the MIC (Haemophilus influenzae [13]) was 3.13 µg/mL (≈ 2.92 µM) and the MIC (Haemophilus influenzae [14]) was 25 µg/mL (≈ 23.3 µM).

`CCC(=O)O[C@@H]1CC(=O)O[C@H](C)C[C@H](O)[C@H](N(C)CCCCc2ccccc2)/C=C/[C@H](OC(C)=O)[C@H](C)C[C@H](CC=O)[C@H](O[C@@H]2O[C@H](C)[C@@H](O[C@H]3C[C@@](C)(O)[C@@H](OC(=O)CC)[C@H](C)O3)[C@H](N(C)C)[C@H]2O)[C@H]1OC` gave an MIC (Staphylococcus aureus [1]) of 0.39 µg/mL (≈ 0.377 µM), an MIC (Staphylococcus aureus [2]) of 0.39 µg/mL (≈ 0.377 µM) and an MIC (Staphylococcus aureus [3]) greater than 100 µg/mL. For the same molecule, the MIC (Staphylococcus aureus [4]) was 1.56 µg/mL (≈ 1.51 µM), the MIC (Staphylococcus aureus [5]) was 0.78 µg/mL (≈ 0.753 µM) and the MIC (Streptococcus pneumoniae [6]) was 0.05 µg/mL (≈ 0.0483 µM). The MIC (Streptococcus pneumoniae [7]) was greater than 100 µg/mL, the MIC (Streptococcus pneumoniae [8]) was 12.5 µg/mL (≈ 12.1 µM) and the MIC (Streptococcus pneumoniae [9]) was 0.2 µg/mL (≈ 0.193 µM). For the same molecule, the MIC (Streptococcus pyogenes [11]) was 100 µg/mL (≈ 96.6 µM), the MIC (Streptococcus pyogenes [12]) was 0.2 µg/mL (≈ 0.193 µM) and the MIC (Moraxella catarrhalis) was 0.78 µg/mL (≈ 0.753 µM). The MIC (Haemophilus influenzae [13]) was 3.13 µg/mL (≈ 3.02 µM) and the MIC (Haemophilus influenzae [14]) was 25 µg/mL (≈ 24.1 µM).

`CCC(=O)O[C@@H]1CC(=O)O[C@H](C)C[C@H](O)[C@H](N(C)CCCc2ccccc2)/C=C/[C@H](OC(C)=O)[C@H](C)C[C@H](CC=O)[C@H](O[C@@H]2O[C@H](C)[C@@H](O[C@H]3C[C@@](C)(OC(C)=O)[C@@H](OC(=O)CC)[C@H](C)O3)[C@H](N(C)C)[C@H]2O)[C@H]1OC` showed an MIC (Staphylococcus aureus [1]) of 0.39 µg/mL (≈ 0.367 µM), an MIC (Staphylococcus aureus [2]) of 0.39 µg/mL (≈ 0.367 µM) and an MIC (Staphylococcus aureus [3]) greater than 100 µg/mL. For the same molecule, the MIC (Staphylococcus aureus [4]) was 0.2 µg/mL (≈ 0.188 µM), the MIC (Staphylococcus aureus [5]) was 0.39 µg/mL (≈ 0.367 µM) and the MIC (Streptococcus pneumoniae [6]) was 0.05 µg/mL (≈ 0.047 µM). It also gave an MIC (Streptococcus pneumoniae [7]) greater than 100 µg/mL, an MIC (Streptococcus pneumoniae [8]) of 1.56 µg/mL (≈ 1.47 µM) and an MIC (Streptococcus pneumoniae [9]) of 0.1 µg/mL (≈ 0.094 µM). For the same molecule, the MIC (Streptococcus pyogenes [10]) was 0.05 µg/mL (≈ 0.047 µM), the MIC (Streptococcus pyogenes [11]) was 50 µg/mL (≈ 47 µM) and the MIC (Streptococcus pyogenes [12]) was 0.1 µg/mL (≈ 0.094 µM). It also gave an MIC (Moraxella catarrhalis) of 0.39 µg/mL (≈ 0.367 µM), an MIC (Haemophilus influenzae [13]) of 3.13 µg/mL (≈ 2.94 µM) and an MIC (Haemophilus influenzae [14]) of 25 µg/mL (≈ 23.5 µM).
